Activity calls are given as the source filed them. No cut-off for these calls is given here.
Columns and labels:
Leishmania donovani [1] = experiment: Antileishmanial activity against Leishmania donovani axenic amastigotes; assay type: functional, organism-based
Procedure, shortened: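 L. donovani axenic amastigotes (MHOM/SD/62/1S-CL2D), adapted from promastigotes and kept at 37 °C in amastigote medium. 6 × 10^4 cells per well, 2-fold compound dilution series, 3 days at 37 °C in 5% CO2. Growth read by tetrazolium (CellTiter) absorbance at 490 nm. IC50 taken from a four-parameter dose-response fit; three or more separate experiments, error given as SD.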

Vero = experiment: Antiproliferative activity against Vero cell; assay type: functional, cell-based; details: Chlorocebus sabaeus
Procedure, shortened: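 Vero cells grown in alpha-MEM with Glutamax-I, 10% heat-inactivated FBS, penicillin/streptomycin. 1 × 10^3 cells per well seeded with compounds over a 2-fold dilution series, run like the amastigote assay: 3 days at 37 °C, humidified, 5% CO2. Growth read by tetrazolium (CellTiter) absorbance at 490 nm. IC50 from four-parameter dose-response fit; three or more separate experiments.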

Leishmania donovani [2] = experiment: Cell cycle arrest in Leishmania donovani promastigotes by accumulation at G2/S phase at 2 uM; assay type: functional, organism-based; details: in the assay text read “G2/M phase” for “G2/S phase”
Procedure, shortened: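 L. donovani promastigotes at 5 × 10^6 cells/mL in RPMI-based promastigote medium with 10% HI-FBS, treated or given vehicle (1% DMSO) for 2 days at 25 °C. Cells then methanol-fixed and stained with propidium iodide (10 µg/mL) with Triton X-100 and RNase A. DNA content per cell measured by flow cytometry; histograms representative of three experiments.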

Leishmania sp. = experiment: Inhibition of Leishmania tarentolae tubulin assembly; assay type: functional
Procedure, shortened: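 Purified L. tarentolae tubulin at 1.5 mg/mL in […] pH 6.9 with 1 mM MgCl2, 1 mM EGTA, 10% DMSO and 1 mM GTP, incubated at 30 °C with or without compound (2 or 20 µM tested). Assembly followed as turbidity at 351 nm.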

Leishmania mexicana [3] = experiment: Reduction in Leishmania mexicana infection in mouse J774 macrophage at 2 uM; assay type: functional; parameters: scale not given: the % may be the effect or the level left
Procedure, shortened: (§1)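 J774 macrophages (1 × 10^5 per well) allowed to adhere overnight, then infected with 1 × 10^6 L. mexicana promastigotes (MNYC/BCZ/62/M379) overnight at 33 °C. After washing, treated with compound or 1% DMSO vehicle for 3 days at 33 °C, methanol-fixed and Giemsa-stained. Percent reduction of infection is relative to controls; average ± range of two experiments.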

Leishmania mexicana [4] = experiment: Reduction in Leishmania mexicana infection in mouse J774 macrophage at 4 uM; assay type: functional; parameters: scale not given: the % may be the effect or the level left; procedure, shortened: as §1
Leishmania mexicana [5] = experiment: Reduction in Leishmania mexicana infection in mouse J774 macrophage at 8 uM; assay type: functional; parameters: scale not given: the % may be the effect or the level left; procedure, shortened: as §1
Leishmania donovani [6] = experiment: Reduction in Leishmania donovani load in infected BALB/c mouse at 50 mg/kg/day, ip; assay type: functional; details: route intraperitoneal
Procedure, shortened: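 BALB/c mice, 12 weeks old, infected i.v. (tail vein) with 1 × 10^7 hamster-spleen-derived L. donovani amastigotes. After 7 days, dosed i.p. daily for 5 days in 0.5% methylcellulose/0.1% Tween-80/10% DMSO in water; vehicle controls run. Killed 4 days after treatment. Liver burden scored as LDUs from Giemsa-stained smears; mean ± SD of five mice.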

Leishmania mexicana [7] = experiment: Reduction in Leishmania mexicana infection in mouse J774 macrophage at 25 nM; assay type: functional; parameters: scale not given: the % may be the effect or the level left; procedure, shortened: as §1
Leishmania mexicana [8] = experiment: Reduction in Leishmania mexicana infection in mouse J774 macrophage at 50 nM; assay type: functional; parameters: scale not given: the % may be the effect or the level left; procedure, shortened: as §1
Leishmania mexicana [9] = experiment: Reduction in Leishmania mexicana infection in mouse J774 macrophage at 125 nM; assay type: functional; parameters: scale not given: the % may be the effect or the level left; procedure, shortened: as §1

| SMILES | IC50 (Leishmania donovani [1]) | other results |
| --- | --- | --- |
| O=S(=O)(Nc1ccc(Oc2ccc(C(F)(F)F)cc2)cc1)c1cc(Cl)c(Cl)cc1Cl | 25 µM |  |
| Cc1cc(Sc2c([N+](=O)[O-])cc(C(F)(F)F)cc2[N+](=O)[O-])c(Cl)cc1Cl | 0.5 µM | IC50 (Vero): 5.3 µM; Activity (Leishmania donovani [2]): inactive; Activity (Leishmania sp.): inactive; Activity (Leishmania mexicana [3]): 13%; Activity (Leishmania mexicana [4]): 43%; Activity (Leishmania mexicana [5]): 68%; Activity (Leishmania donovani [6]): 1583 |
| O=C(CSCc1cccc(C(F)(F)F)c1)c1ccc(OCc2ccc(F)cc2)cc1 | > 100 µM |  |
| Cc1cc(C)c(-n2nnnc2SCc2ccc(C(F)(F)F)cc2)c(C)c1 | 32 µM |  |
| CCCCN(CCCC)c1c([N+](=O)[O-])cc(S(=O)(=O)Nc2cccc(F)c2)cc1[N+](=O)[O-] | 5.7 µM |  |
| Cc1nc(-c2ccc(S(=O)(=O)Nc3ccc(Br)cc3Cl)s2)cs1 | 66.6 µM |  |
| COc1ccccc1NC(=O)CSCc1cnc(C)c(O)c1O | > 100 µM |  |
| CC(=O)c1ccc(OCc2ccc(Cl)c(Cl)c2)c([N+](=O)[O-])c1 | > 100 µM |  |
| C[C@@H]1[C@H](O)[C@@H](C)/C=C/C=C/C=C/C=C/C=C/C=C/C=C/[C@H](O[C@@H]2O[C@H](C)[C@@H](O)[C@H](N)[C@@H]2O)C[C@@H]2O[C@](O)(C[C@@H](O)C[C@@H](O)[C@H](O)CC[C@@H](O)C[C@@H](O)CC(=O)O[C@H]1C)C[C@H](O)[C@H]2C(=O)O [AMPHOTERICIN B] |  | Activity (Leishmania mexicana [7]): 44%; Activity (Leishmania mexicana [8]): 76%; Activity (Leishmania mexicana [9]): 96% |
| O=[N+]([O-])c1ccc(Oc2c(Cl)cccc2Cl)c(Cl)c1Oc1c(Cl)cccc1Cl | 80 µM |  |
| CCCCN(CCCC)c1c([N+](=O)[O-])cc(S(=O)(=O)Nc2ccc(F)cc2)cc1[N+](=O)[O-] | 5.6 µM |  |
| O=C1NC(=O)c2c1ccc(Sc1c(Cl)cccc1Cl)c2[N+](=O)[O-] | 60 µM |  |
| O=S(=O)(c1ccc(Cl)cc1)N1CCCN(Cc2ccc(Cl)cc2Cl)CC1 | 72 µM |  |
| OC(CNCc1ccc(Cl)cc1Cl)Cn1c(-c2ccc(F)cc2)cc2ccccc21 (stereo not drawn) | 37 µM |  |
| COc1cc(C2SCCS2)cc(Br)c1Oc1cc(C)c(C(F)(F)F)cc1[N+](=O)[O-] | > 100 µM |  |
| Cc1cc(C(=O)O)c(Sc2nccn2-c2ccc(Cl)cc2Cl)nc1C#N | 21 µM |  |
| Cc1cc(S(=O)(=O)c2c([N+](=O)[O-])cc(C(F)(F)F)cc2[N+](=O)[O-])c(Cl)cc1Cl | 2.3 µM | IC50 (Vero): 24 µM |
| Cc1cc(Sc2nnc3oc(O)cc(C)c2-3)c(C)cc1Cl | 39 µM |  |
| O=C(O)c1ccccc1C(=O)NCCNc1ccc(C(F)(F)F)cn1 | > 100 µM |  |
| COc1ccc(CCNc2ccc(C(F)(F)F)cc2[N+](=O)[O-])cc1OC | > 100 µM |  |
| CCCN(CCC)c1c([N+](=O)[O-])cc(S(=O)(=O)Nc2cccc(F)c2)cc1[N+](=O)[O-] | 2.5 µM |  |
| CSc1cccc(-n2c(S)nnc2CCc2ccc(O)cc2)c1 | > 100 µM |  |
| COc1ccc([N+](=O)[O-])c(OC)c1C(=O)NCCCn1ccnc1 | > 100 µM |  |

From ChEMBL document CHEMBL1138888, “Activity of and initial mechanistic studies on a novel antileishmanial agent identified through in silico pharmacophore development and database searching” (J Med Chem, 2006)
